Test results: ChEMBL document CHEMBL1149027, “Anti-AIDS agents, 10. Acacetin-7-O-beta-D-galactopyranoside, an anti-HIV principle from Chrysanthemum morifolium and a structure-activity correlation with some related flavonoids” (J Nat Prod, 1994)

Legend:
[1] = tested on: Human immunodeficiency virus 1; assay: Antiviral activity against HIV1 3B infected in human H9 cells assessed as inhibition of viral replication after 3 days by p24 antigen capture assay; assay type: functional, organism-based; conditions: Human immunodeficiency virus 1, 3B, H9, 72 h
[2] = tested on: H9; assay: Cytotoxicity against human H9 cells after 3 days; assay type: cell-based; conditions: H9, 72 h
Procedure, shortened: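 Uninfected H9 lymphocytes, given the same 1 h mock incubation at 37° and washing, resuspended at 4 × 10^5 cells/ml. Cultured 3 days at 37° with compound. Cell density counted; IC50 = concentration inhibiting uninfected growth by 50%.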

[3] = Therapeutic index, ratio of IC50 for human H9 cells to EC50 for HIV1 3B; assay type: cell-based; conditions: read-out: TI

Row | SMILES | EC50 [1] | IC50 [2] | selectivity ratio [3]
1 | O=c1cc(-c2ccc(Cl)cc2)oc2cc(O)cc(O)c12 | 4 µM | 16 µM | 4
2 | O=c1cc(-c2ccccc2)oc2c([N+](=O)[O-])c(O)cc(O)c12 | 12 µM | 12 µM | 1
3 | COc1ccc(-c2cc(=O)c3c(O)cc(O[C@@H]4O[C@H](CO[C@@H]5O[C@H](C)[C@@H](O)[C@H](O)[C@@H]5O)[C@@H](O)[C@H](O)[C@H]4O)cc3o2)cc1 | > 231 µM | > 231 µM | –
4 | CC(=O)OC[C@H]1O[C@@H](Oc2cc(OC(C)=O)c3c(=O)cc(-c4ccc(OC(C)=O)c(OC(C)=O)c4)oc3c2)[C@H](OC(C)=O)[C@@H](OC(C)=O)[C@@H]1OC(C)=O | 6 µM | 6 µM | 1
5 | O=C(CNC(=O)OCc1ccccc1)Oc1cc(O)c2c(=O)cc(-c3ccccc3)oc2c1 | 9 µM | 30 µM | 3
6 | Nc1c(O)cc(O)c2c(=O)cc(-c3ccccc3)oc12 | 11 µM | 34 µM | 3
7 | O=c1cc(-c2ccc(Br)cc2)oc2cc(O)cc(O)c12 | 5 µM | 21 µM | 4
8 | CCCc1cc(=O)c2c(O)cc(O)cc2o1 | 27 µM | 73 µM | 3
9 | O=c1cc(-c2cccc(Cl)c2)oc2cc(O)cc(O)c12 | 4 µM | 14 µM | 3
10 | O=c1cc(C2CCCCC2)oc2cc(O)cc(O)c12 | 19 µM | 42 µM | 2
11 | O=c1cc(-c2ccc(F)cc2)oc2cc(O)cc(O)c12 | 4 µM | 13 µM | 3
12 | COc1ccc(-c2cc(=O)c3c(O)cc(O[C@@H]4O[C@H](CO)[C@H](O)[C@H](O)[C@H]4O)cc3o2)cc1 | 8 µM | 37 µM | 5
13 | O=c1cc(-c2ccccc2)oc2c([N+](=O)[O-])c(O)c([N+](=O)[O-])c(O)c12 | 372 µM | 372 µM | 1
14 | O=c1cc(-c2ccccc2Cl)oc2cc(O)cc(O)c12 | 5 µM | 17 µM | 3
15 | O=c1cc(-c2ccc(O)cc2)oc2cc(O[C@@H]3O[C@H](CO)C(O)[C@H](O)[C@H]3O)cc(O)c12 (single isomer, unassigned) [APIGETRIN] | 61 µM | 115 µM | 2
16 | O=c1cc(-c2ccccc2)oc2c(O)c(O)ccc12 [7,8-DIHYDROXYFLAVONE] | 10 µM | 14 µM | 1
17 | O=c1cc(-c2ccc(O)cc2)oc2cc(O)cc(O)c12 [APIGENIN] | 9 µM | 35 µM | 4
18 | O=C(O)[C@H]1O[C@@H](Oc2cc3oc(-c4ccccc4)cc(=O)c3c(O)c2O)[C@H](O)[C@@H](O)[C@@H]1O [BAICALIN] | 112 µM | 72 µM | < 1

Row | SMILES | EC50 [1] | IC50 [2] | selectivity ratio [3]
19 | CC(=O)Oc1cc(OC(C)=O)c2c(=O)cc(-c3ccccc3)oc2c1 [CHRYSIN DIACETATE] | 56 µM | > 373 µM | –
20 | O=c1cc(-c2ccccc2)oc2cc(O)cc(O)c12 [CHRYSIN] | 5 µM | 47 µM | 9
21 | Oc1cc(O)c2c(c1)O[C@H](c1ccc(O)c(O)c1)[C@@H](O)C2 [CIANIDANOL] | > 345 µM | > 345 µM | –
22 | O=c1c(O)c(-c2ccc(O)c(O)c2)oc2cc(O)ccc12 [FISETIN] | 122 µM | 157 µM | 1
23 | O=C1CC(c2ccccc2)Oc2ccccc21 (stereo not drawn) [FLAVANONE] | 58 µM | 45 µM | 1
24 | O=c1cc(-c2ccccc2)oc2ccccc12 [FLAVONE] | 50 µM | 68 µM | 1
25 | O=c1c(O)c(-c2ccccc2)oc2ccccc12 [FLAVONOL] | 13 µM | 17 µM | 1
26 | O=c1c(O)c(-c2ccccc2)oc2cc(O)cc(O)c12 [GALANGIN] | 28 µM | 44 µM | 2
27 | O=c1cc(-c2ccc(O)c(O)c2)oc2cc(O[C@@H]3O[C@H](CO)[C@@H](O)[C@H](O)[C@H]3O)cc(O)c12 [GALUTEOLIN] | 7 µM | 25 µM | 3
28 | COc1ccc([C@@H]2CC(=O)c3c(O)cc(O[C@@H]4O[C@H](CO[C@@H]5O[C@@H](C)[C@H](O)[C@@H](O)[C@H]5O)[C@@H](O)[C@H](O)[C@H]4O)cc3O2)cc1O [HESPERIDIN] | > 164 µM | > 164 µM | –
29 | O=c1cc(-c2ccc(O)c(O)c2)oc2cc(O)cc(O)c12 [LUTEOLIN] | 10 µM | 16 µM | 2
30 | O=c1c(O)c(-c2ccc(O)cc2O)oc2cc(O)cc(O)c12 [MORIN] | > 331 µM | > 331 µM | –
31 | O=c1c(O)c(-c2cc(O)c(O)c(O)c2)oc2cc(O)cc(O)c12 [MYRICETIN] | 35 µM | 69 µM | 2
32 | O=C1C[C@@H](c2ccc(O)cc2)Oc2cc(O)cc(O)c21 [NARINGENIN] | 92 µM | 294 µM | 3
33 | Cc1cc(=O)c2c(O)cc(O)cc2o1 [NOREUGENIN] | 49 µM | 214 µM | 4
34 | O=c1c(O)c(-c2ccc(O)c(O)c2)oc2cc(O)cc(O)c12 [QUERCETIN] | 132 µM | 132 µM | 1
35 | Cc1cn([C@H]2C[C@H](N=[N+]=[N-])[C@@H](CO)O2)c(=O)[nH]c1=O [ZIDOVUDINE] | 0.04 µM | – | –
